Data on 18 compounds can be found in publication PMC3891043 (Canadian journal of chemistry, 2011).

The nature of data set [1]: Photolysis quantum yields. The format is physicochemical. To be noted: for Photochemical reactivity: photolysis in unbuffered H2O; for Φdis, disappearance quantum yield (pHP diethyl phosphates) / Φdis, disappearance quantum yield (pHP acetates): λ = 300 nm; for Φdis, disappearance quantum yield (pHP acetates): 20% aq CH3CN or DMSO. The method in brief: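 Caged compound (1–9 mmol/L) plus internal standard (caffeine or 4-acetamidophenol) in water, buffer or solvent, in a quartz tube. Irradiated in a Rayonet carousel (two 15 W, 3000 Å Hg lamps), with ferrioxalate actinometry. Aliquots taken every 30 s up to 5 min, diluted and run on C18 LC-MS (water/methanol gradient with ammonium formate/formic acid), three injections each. Quantitation used calibration curves; Φ = concentration change / photons absorbed. 1H NMR in D2O confirmed products.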

Data set [2] is described as follows: Laser flash photolysis / femtosecond pump-probe spectroscopy. The format is physicochemical. The procedure, abridged: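 Pump: 266 nm pulses (frequency-doubled 532 nm NOPA output from a 775 nm Ti/Sa laser), 1 μJ, <150 fs. Probe: supercontinuum from a CaF2 plate, 270–690 nm. Sample flowed through a 0.4 mm cell with a 0.2 mm spot. Probe and reference were read on photodiode arrays; cross-correlation <100 fs. Data to 50 ps were chirp-corrected, and 3–6 scans of 400 shots/point were averaged.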

The conditions of data set [3]: cited from earlier work.
Setting [4] is: unbuffered H2O, singlet λmax ~ 315 nm.
Where [5] appears, read: 300 nm, pH 7.3, HEPES (0.01 mol/L) and LiClO4 (0.1 mol/L).
Where [6] appears, read: 300 nm, pH 8.2, HEPES (0.01 mol/L) and LiClO4 (0.1 mol/L).
The mark [7] stands for this setting: unbuffered 18 MΩ Ultrapure H2O, conversion <2%.
Setting [8] is: 300 nm, pH 5.0, ammonium acetate (0.01 mol/L), buffered CH3CN–H2O.
Where [9] appears, read: unbuffered H2O with acetonitrile (5%) added to dissolve the ester.

Marks after values point to notes of the source that are not given here.

With `NCCCC(=O)OCC(=O)c1ccc(O)c([N+](=O)[O-])c1.O=C(O)C(F)(F)F` [Compound 12, 4-(2-(4-Hydroxy-3-nitrophenyl)-2-oxoethoxy)-4-oxobutan-1-aminium-2,2,2-trifluoroacetate], the Photochemical reactivity entry in data set [1] was “Note: NA, not available. All runs were low conversions to products (<2%). Standard deviations are <±0.02. 3-NO2 (12), 3-OH (4), and 2-OH (5) did not react under these conditions and are omitted. Unbuffered 18 MΩ Ultrapure H2O was used”.
Same read-out and setting: in the case of `NCCCC(=O)OCC(=O)c1ccc(O)c(O)c1.O=C(O)C(F)(F)F` [Compound 4, 4-(2-(3,4-Dihydroxyphenyl)-2-oxoethoxy)-4-oxobutan-1-aminium-2,2,2-trifluoroacetate] it was “Note: NA, not available. All runs were low conversions to products (<2%). Standard deviations are <±0.02. 3-NO2 (12), 3-OH (4), and 2-OH (5) did not react under these conditions and are omitted. Unbuffered 18 MΩ Ultrapure H2O was used”.
Take `NCCCC(=O)OCC(=O)c1ccc(O)c(C(=O)O)c1.O=C(O)C(F)(F)F` [Compound 9, 4-(2-(3-Carboxy-4-hydroxyphenyl)-2-oxoethoxy)-4-oxobutan-1-aminium-2,2,2-trifluoroacetate]: in data set [2] (unbuffered H2O), the “k2, rate constant for triplet decay” value was 1.0 109 s^−1. The “k1, rate constant for triplet rise” value in data set [2] (setting [4]) was 2.1 1011 s^−1.
For `Cc1cc(C(=O)COC(=O)CCCN)ccc1O.O=C(O)C(F)(F)F` [Compound 6, 4-(2-(4-Hydroxy-3-methylphenyl)-2-oxoethoxy)-4-oxobutan-1-aminium-2,2,2-trifluoroacetate], in data set [1] (setting [5]), the “Φapp, quantum yield for the appearance of GABA” value (shortened to “Φapp, quantum yield … of GABA”) is recorded as 0.16; the “Φapp, quantum yield for the appearance of rearranged acid” value (“Φapp … of rearranged acid” for short) was 0.13; the “Φdis, quantum yield for the disappearance of pHP GABA” value (from here on “Φdis, quantum yield”) is 0.15. In addition, in data set [1] (setting [6]), the “Φapp, quantum yield … of GABA” value worked out at 0.08; the “Φapp … of rearranged acid” value amounted to 0.06; the “Φdis, quantum yield” value worked out at 0.08. Also, in data set [1] (setting [7]), the “Φapp, quantum yield … of GABA” value is listed as 0.14; the “Φapp … of rearranged acid” value was found to be 0.13; the “Φdis, quantum yield” value was 0.15.
Turning to `CCOP(=O)(OCC)OCC(=O)c1ccc(O)c(OC)c1` [Compound 28, Diethyl (2-(4-hydroxy-3-methoxyphenyl)-2-oxoethyl) phosphate], the “Φdis, disappearance quantum yield (pHP diethyl phosphates)” value (“Φdis … (pHP diethyl phosphates)” for short) in data set [1] (50% aq CH3CN) came to 0.39.
In the case of `NCCCC(=O)OCC(=O)c1ccc(O)c(C(N)=O)c1.O=C(O)C(F)(F)F` [Compound 11, 4-(2-(3-Carbamoyl-4-hydroxyphenyl)-2-oxoethoxy)-4-oxobutan-1-aminium-2,2,2-trifluoroacetate], in data set [2] (unbuffered H2O), the “k2, rate constant for triplet decay” value is recorded as 2.2 109 s^−1.
Consider `NCCCC(=O)OCC(=O)c1ccc(O)cc1.O=C(O)C(F)(F)F` [Compound 1, 4-(2-(4-Hydroxyphenyl)-2-oxoethoxy)-4-oxobutan-1-aminium-2,2,2-trifluoroacetate], for which the “Φapp, quantum yield … of GABA” value in data set [1] (setting [8]) was 0.20; in data set [1] (setting [5]) it was 0.20; in data set [1] (setting [6]), 0.09; in data set [1] (setting [7]) it was 0.19. The “Φapp … of rearranged acid” value in data set [1] (setting [8]) came out at 0.18; in data set [1] (setting [5]) it was 0.20; in data set [1] (setting [6]), 0.06; in data set [1] (setting [7]) it was 0.16. Also, the “Φdis, quantum yield” value in data set [1] (setting [8]) is 0.21; in data set [1] (setting [5]), 0.21; in data set [1] (setting [6]) it was 0.09; in data set [1] (setting [7]), 0.20. Besides, the “k2, rate constant for triplet decay” value in data set [2] (unbuffered H2O) is listed as 3.0 ^c 109 s^−1. For the same compound, the “k1, rate constant for triplet rise” value in data set [2] (setting [4]) is reported as 4.4 1011 s^−1.
In the case of `CCOP(=O)(OCC)OCC(=O)c1ccc(O)c(C(C)=O)c1` [Compound 32, 2-(3-Acetyl-4-hydroxyphenyl)-2-oxoethyl diethyl phosphate], the “Φdis … (pHP diethyl phosphates)” value in data set [1] (50% aq CH3CN) is reported as 0.03.
As for `CC(=O)OCC(=O)c1ccc(O)cc1C#N` [Compound 25, 2-(2-Cyano-4-hydroxyphenyl)-2-oxoethyl acetate], the “Φdis, disappearance quantum yield (pHP acetates)” value in data set [1] came out at 0.17.
As to `COc1cc(C(=O)COC(=O)CCCN)cc(OC)c1O.O=C(O)C(F)(F)F` [Compound 3, 4-(2-(4-Hydroxy-3,5-dimethoxyphenyl)-2-oxoethoxy)-4-oxobutan-1-amonium-2,2,2-trifluoroacetate], in data set [1] (setting [7]), the “Φapp, quantum yield … of GABA” value is recorded as 0.03 and the “Φdis, quantum yield” value is 0.03. In data set [2] (setting [9]), the “k1, rate constant for triplet rise” value was 2.7 1011 s^−1 and the “k2, rate constant for triplet decay” value is on record as 2.8 ^d 109 s^−1.
In the case of `NCCCC(=O)OCC(=O)c1ccc(O)cc1O.O=C(O)C(F)(F)F` [Compound 5, 4-(2-(2,4-Dihydroxyphenyl)-2-oxoethoxy)-4-oxobutan-1-aminium-2,2,2-trifluoroacetate], the Photochemical reactivity entry in data set [1] is “Note: NA, not available. All runs were low conversions to products (<2%). Standard deviations are <±0.02. 3-NO2 (12), 3-OH (4), and 2-OH (5) did not react under these conditions and are omitted. Unbuffered 18 MΩ Ultrapure H2O was used”.
p-hydroxyphenacyl [pHP]: the “Triplet energy of the conjugate base” value in data set [3] (conjugate base of pHP) is listed as 61.2 kcal/mol. Besides, in data set [3] (un-ionized pHP), the Triplet energy is reported as 71.6 kcal/mol.
As for `CC(=O)OCC(=O)c1ccc(O)c(C#N)c1` [Compound 26, 2-(3-Cyano-4-hydroxyphenyl)-2-oxoethyl acetate], in data set [1], the “Φdis, disappearance quantum yield (pHP acetates)” value is listed as 0.08.
`CCOP(=O)(OCC)OCC(=O)c1cc(OC)c(O)c(OC)c1` [Compound 29, Diethyl (2-(4-hydroxy-3,5-dimethoxyphenyl)-2-oxoethyl) phosphate]: the “Φdis … (pHP diethyl phosphates)” value in data set [1] (50% aq CH3CN) is 0.44 ^d. The “Φdis, disappearance quantum yield” value in data set [1] (λ = 350 nm, 50% aq CH3CN) was “d Φdis = 0.13 at λ = 350 nm”.
In the case of `CC(=O)c1ccc(O)cc1` [Compound 1d, p-hydroxyacetophenone, reference compound], the “Reduction of pKa of the excited triplet state relative to ground-state pKa” value in data set [3] is “about 4.3 pKa units”.
In the case of `COC(=O)c1cc(C(=O)COC(=O)CCCN)ccc1O.O=C(O)C(F)(F)F` [Compound 10, 4-(2-(4-Hydroxy-3-(methoxycarbonyl)phenyl)-2-oxoethoxy)-4-oxobutan-1-aminium-2,2,2-trifluoroacetate], in data set [2] (unbuffered H2O), the “k2, rate constant for triplet decay” value is 1.3 109 s^−1. Further, the “k1, rate constant for triplet rise” value in data set [2] (setting [4]) is reported as 3.2 1011 s^−1.
As for `Cc1cc(C(=O)COC(=O)CCCN)cc(C)c1O.O=C(O)C(F)(F)F` [Compound 8, 4-(2-(4-Hydroxy-3,5-dimethylphenyl)-2-oxoethoxy)-4-oxobutan-1-aminium-2,2,2-trifluoroacetate], in data set [1] (setting [5]), the “Φapp, quantum yield … of GABA” value turned out to be 0.17; the “Φapp … of rearranged acid” value is given as 0.15; the “Φdis, quantum yield” value is on record as 0.17. Besides, in data set [1] (setting [6]), the “Φapp, quantum yield … of GABA” value was 0.11; the “Φapp … of rearranged acid” value is reported as 0.09; the “Φdis, quantum yield” value was 0.11. Further, in data set [1] (setting [7]), the “Φapp, quantum yield … of GABA” value is reported as 0.14; the “Φapp … of rearranged acid” value turned out to be 0.13; the “Φdis, quantum yield” value was 0.15.
As for `COc1cc(C(=O)COC(=O)CCCN)ccc1O.O=C(O)C(F)(F)F` [Compound 2, 4-(2-(4-Hydroxy-3-methoxyphenyl)-2-oxoethoxy)-4-oxobutan-1-amonium-2,2,2-trifluoroacetate], in data set [1] (setting [7]), the “Φapp, quantum yield … of GABA” value stood at 0.06. Further, in data set [2] (unbuffered H2O), the “k2, rate constant for triplet decay” value is on record as 1.3 109 s^−1. Besides, the “k1, rate constant for triplet rise” value in data set [2] (setting [4]) is given as 2.2 1011 s^−1.
